This note sets out measurements from ChEMBL document CHEMBL1138208, “Discovery of N-[(1S,2S)-3-(4-Chlorophenyl)-2- (3-cyanophenyl)-1-methylpropyl]-2-methyl-2- {[5-(trifluoromethyl)pyridin-2-yl]oxy}propanamide (MK-0364), a novel, acyclic cannabinoid-1 receptor inverse agonist for the treatment of obesity” (J Med Chem, 2006).

pIC50: −log10 of the molar value. Calls of active or inactive are those of the source. No cut-off for these calls is given here.

Usually pIC50 stands for −log10 of the IC50, conventionally taken in molar units. One may read the bioavailability as the share of a dose that reaches the circulation, judged against a reference dose that is usually intravenous. A word on the half-life: it is the time in which the quantity being followed falls by half.

One series addresses Cannabinoid receptor 1 (Homo sapiens, UniProt P21554). Put plainly: biochemical. In kind it is cell-based, CHO.
The species named for the next series is Homo sapiens. Put plainly: Protein binding in human liver microsome. It is filed as ADME. As to conditions: microsomes. The gist of the method: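 The tritiated compound was incubated with liver microsomes. Irreversible (covalent) binding of radioactivity to microsomal protein was measured after 1 h of incubation and expressed as pmol equiv/mg protein.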
(Microsomes from liver hold many membrane-bound enzymes, among them those of drug oxidation.)

The test system of series [1] is Rattus norvegicus. The experiment in a line: Inhibition of CP-55940-induced decrease in body temperature in Sprague-Dawley rat at 3 mg/kg, iv. It is filed as functional, organism-based. Set-up: dose 3 mg/kg.
Series [2] has as its system Rattus norvegicus. Put plainly: Reduction in Sprague-Dawley rat body weight at 1 mg/kg, po after 14 days relative to control. Further details: scale not given: the % may be the effect or the level left. In kind it is functional. The procedure, abridged:
(§1)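 Diet-induced obese (DIO) rats were dosed orally once daily (qd) for 14 days at 0.3, 1 or 3 mg/kg. Body weight change is expressed as percent reduction relative to vehicle-treated animals.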

Series [3] in a line: Bioavailability in Sprague-Dawley rat at 1 mg/kg, iv and 2 mg/kg, po. It is filed as ADME, organism-based. As to conditions: in vivo.
Series [4] in a line: Half life in rhesus monkey at 0.2 mg/kg, iv and 0.4 mg/kg, po. In kind it is ADME, organism-based, Macaca mulatta. As to conditions: in vivo.
Series [5] deals with Rattus norvegicus. The experiment in a line: Reduction in Sprague-Dawley rat body weight at 3 mg/kg, po after 14 days relative to control. It is filed as functional. Set-up: scale not given: the % may be the effect or the level left. The procedure, abridged:
as §1

Series [6] in a line: Bioavailability in rhesus monkey at 0.2 mg/kg, iv and 0.4 mg/kg, po. It is filed as ADME, organism-based, Macaca mulatta. As to conditions: in vivo.
Series [7] has as its system Rattus norvegicus. Put plainly: Reduction in Sprague-Dawley rat body weight at 0.3 mg/kg, po after 14 days relative to control. In kind it is functional. Further details: scale not given: the % may be the effect or the level left. The procedure, abridged:
as §1

Series [8] can be described thus: Drug level in Sprague-Dawley rat plasma at 1 mg/kg, iv after 1 hr. It is filed as ADME, organism-based. As to conditions: read-out: Drug uptake. Set-up: dose 1 mg/kg, route intravenous.
Series [9] in a line: Half life in dog at 0.2 mg/kg, iv and 0.4 mg/kg, po. The note with it: in vivo. In kind it is ADME, organism-based, Canis lupus familiaris.
Series [10] is described as follows: Bioavailability in dog at 0.2 mg/kg, iv and 0.4 mg/kg, po. It is filed as ADME, organism-based, Canis lupus familiaris. The note with it: in vivo.
Series [11] can be described thus: Drug level in Sprague-Dawley rat brain at 1 mg/kg, iv after 1 hr. In kind it is ADME, organism-based. Further details: dose 1 mg/kg, route intravenous. As to conditions: read-out: Drug uptake.
The target of a further series is Cannabinoid receptor 2 (Homo sapiens, UniProt P34972). The experiment in a line: Inhibition of [3H]CP-55940 binding to human recombinant CB2 receptor in CHO cells. It is filed as cell-based.
Cannabinoid receptor 2, sequence (P34972 whole entry): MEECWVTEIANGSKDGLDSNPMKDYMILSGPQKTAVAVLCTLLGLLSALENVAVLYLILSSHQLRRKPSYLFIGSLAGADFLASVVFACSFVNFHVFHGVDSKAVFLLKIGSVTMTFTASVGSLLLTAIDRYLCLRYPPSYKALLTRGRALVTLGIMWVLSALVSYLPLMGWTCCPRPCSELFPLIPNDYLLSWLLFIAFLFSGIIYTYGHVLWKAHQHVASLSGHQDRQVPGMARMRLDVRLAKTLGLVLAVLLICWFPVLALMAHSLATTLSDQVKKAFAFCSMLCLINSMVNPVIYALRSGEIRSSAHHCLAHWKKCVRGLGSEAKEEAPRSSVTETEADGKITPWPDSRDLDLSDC
In series [12] the test system is Rattus norvegicus. Put plainly: Reduction in food uptake in DIO Sprague-Dawley rat at 3 mg/kg, po. In kind it is functional. Further details: scale not given: the % may be the effect or the level left. The procedure, abridged:
(§2)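 Diet-induced obese rats were dosed orally. Overnight food intake was measured and reported as % change (mean ± error).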

The subject of series [13] is Rattus norvegicus. Put plainly: Reduction in food uptake in DIO Sprague-Dawley rat at 10 mg/kg, po. In kind it is functional. Set-up: scale not given: the % may be the effect or the level left. The gist of the method:
as §2

Cannabinoid receptor 1, sequence (P21554 whole entry): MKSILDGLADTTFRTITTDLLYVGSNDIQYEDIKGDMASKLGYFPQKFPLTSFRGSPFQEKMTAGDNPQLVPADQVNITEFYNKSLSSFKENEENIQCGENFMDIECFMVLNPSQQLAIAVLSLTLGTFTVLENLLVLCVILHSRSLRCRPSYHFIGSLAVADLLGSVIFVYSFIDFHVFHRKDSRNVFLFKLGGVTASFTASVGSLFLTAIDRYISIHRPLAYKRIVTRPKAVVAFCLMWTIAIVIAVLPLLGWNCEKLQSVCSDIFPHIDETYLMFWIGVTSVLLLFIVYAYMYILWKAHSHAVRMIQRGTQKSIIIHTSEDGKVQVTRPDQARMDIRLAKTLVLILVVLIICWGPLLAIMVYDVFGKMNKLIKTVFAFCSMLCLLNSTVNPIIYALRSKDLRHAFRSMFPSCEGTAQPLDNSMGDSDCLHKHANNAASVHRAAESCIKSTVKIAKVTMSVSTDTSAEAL

At Cannabinoid receptor 1, `C[C@H](NC(=O)C(C)(C)Oc1cccnc1)[C@@H](Cc1ccc(Cl)cc1)c1ccccc1` had a negative-log IC50 (pIC50) of 7.72.

The molecule `C[C@H](NC(=O)C(C)(C)Oc1ccc(Cl)cn1)[C@@H](Cc1ccc(Cl)cc1)c1ccccc1` had an Activity in the series listed under Homo sapiens of 300 pmol/mg.

Take `C[C@H](NC(=O)C(C)(C)Oc1ccc(Cl)cc1)[C@@H](Cc1ccccc1Cl)c1ccccc1`: the pIC50 against Cannabinoid receptor 1 was 6.85.

On to `C[C@H](NC(=O)C(C)(C)Oc1ccc(Cl)cc1)[C@@H](Cc1ccc(C(F)(F)F)cc1)c1ccccc1`, for which the pIC50 against Cannabinoid receptor 1 was 8.47.

With `C[C@H](NC(=O)C(C)(C)Oc1ccc(C(F)(F)F)cn1)[C@@H](Cc1ccc(Cl)cc1)c1cccc(C#N)c1` [TARANABANT], the result in the series with Rattus norvegicus [1] was Active. Moreover, the Activity in the series on Rattus norvegicus [2] is given as 5%; in the series with Rattus norvegicus [5], 7%; in the series filed under Homo sapiens, 27 pmol/mg; in the series with Rattus norvegicus [7] it was 4%. Moreover, the bioavailability in series [3] came to 74%; in series [6], 31%; in series [10] it was 31%. Further, the values for the half-life in [4] and in series [9] were 3.6 h and 14 h, respectively. For the same molecule, the concentration at 1 h stood at 180 nM in [8] and 110 nM in series [11].

As for `C[C@H](NC(=O)C(C)(C)Oc1ccc(Cl)cc1)[C@@H](Cc1ccc(Cl)cc1)c1cccc(F)c1`, the negative logarithm of the IC50 (pIC50) at Cannabinoid receptor 1 was 8.55; on Cannabinoid receptor 2, 6.28.

For `C[C@H](NC(=O)C(C)(C)Oc1ccccc1Cl)[C@@H](Cc1ccc(Cl)cc1)c1ccccc1`, the pIC50 at Cannabinoid receptor 1 is 7.74.

With `C[C@H](NC(=O)C(C)(C)Oc1ccc(Cl)cc1)[C@@H](Cc1ccc(Cl)cc1)c1ccccc1F`, the pIC50 against Cannabinoid receptor 1 was 7.92; at Cannabinoid receptor 2, 6.39.

As for `C[C@H](NC(=O)C(C)(C)Oc1ccc(Cl)cc1)[C@@H](Cc1ccccc1)c1ccccc1`, the pIC50 on Cannabinoid receptor 1 is 7.48.

On to `C[C@H](NC(=O)C(C)(C)Oc1cc(F)cc(F)c1)[C@@H](Cc1ccc(Cl)cc1)c1ccccc1`, for which the bioavailability in series [3] stood at 19%. The Activity came to 1700 pmol/mg in the series filed under Homo sapiens, 55% with Rattus norvegicus [12] and 81% in the series on Rattus norvegicus [13]. Besides, the concentration at 1 h in series [8] amounted to 350 nM; in series [11], 270 nM.

For the molecule `C[C@@H](NC(=O)C(C)(C)Oc1ccc(Cl)cc1)[C@H](Cc1ccc(Cl)cc1)c1ccc(Cl)cc1`, the results for the negative-log IC50 (pIC50) against Cannabinoid receptor 1 and on Cannabinoid receptor 2 were 7.89 and 6.22, respectively.

As to `C[C@H](NC(=O)C(C)(C)Oc1ccncc1)[C@H](Cc1ccc(Cl)cc1)c1ccccc1`, the negative-log IC50 (pIC50) was 7.77 at Cannabinoid receptor 1 and 5.92 at Cannabinoid receptor 2.

Turning to `C[C@@H](NC(=O)C(C)(C)Oc1ccc(Cl)cc1)[C@H](Cc1ccc(Cl)cc1)c1ccccc1`, the pIC50 is 6.77 against Cannabinoid receptor 1 and 5.77 on Cannabinoid receptor 2.

At Cannabinoid receptor 1, `C[C@H](NC(=O)C(C)(C)Oc1ccc(Cl)cc1)[C@@H](Cc1ccc(Cl)cc1)c1ccc(F)cc1` gave a pIC50 of 7.05.

In the case of `C[C@H](NC(=O)C(C)(C)Oc1ccc(C(F)(F)F)cn1)[C@@H](Cc1ccc(Cl)cc1)c1ccccc1`, in the series listed under Homo sapiens, the Activity was 88 pmol/mg.

Molecule `C[C@H](NC(=O)C(C)(C)Oc1ccccn1)[C@@H](Cc1ccc(Cl)cc1)c1ccccc1` displayed an Activity in the series listed under Homo sapiens of 910 pmol/mg.

Take `C[C@H](NC(=O)C(C)(C)Oc1ccccc1)[C@@H](Cc1ccc(Cl)cc1)c1ccccc1`: the Activity in the series listed under Homo sapiens is 3900 pmol/mg.

`C[C@H](NC(=O)C(C)(C)Oc1ccc(Cl)cc1)[C@@H](Cc1ccc(F)cc1)c1ccccc1` had a pIC50 against Cannabinoid receptor 1 of 7.85.
